From ChEMBL document CHEMBL3045357, “DNA adducts as biomarkers for oxidative and genotoxic stress from pesticides in crop plants” (J Agric Food Chem, 2008)

Assays:
Type in all cases: organism-based
Details in all cases: in vivo, other, 336 h
Vitis vinifera [1] = experiment: Genotoxicity in Vitis vinifera exposed to compound through spray 4 times over 2 weeks assessed as relative adduct level A2 measured per 10^9 nucleotides using HX-dG internal standard using [32P]labeling based autoradiography relative to untreated control
Summary of the method: (§1)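 Plants (2–6 weeks grown), groups of 2–4, sprayed 4 times over 2 weeks with formulations diluted per label (chlorothalonil 1:256, carbaryl 1:64 in water); controls water-sprayed. DNA from 1 g leaf via DNeasy Maxi kit. 10 µg DNA digested with micrococcal nuclease/spleen phosphodiesterase (4 h, 37 °C), NP1-enriched (45 min, 37 °C), labelled with [γ-32P]ATP/T4 kinase (45 min, 37 °C).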

Cucurbita pepo [2] = experiment: Genotoxicity in Cucurbita pepo (pumpkin) exposed to compound through spray 4 times over 2 weeks assessed as relative adduct level A2 measured per 10^9 nucleotides using [32P]labeling based autoradiography relative to untreated control; summary of the method: as §1
Cucurbita pepo [3] = experiment: Genotoxicity in Cucurbita pepo (pumpkin) exposed to compound through spray 4 times over 2 weeks assessed as relative adduct level A6 measured per 10^9 nucleotides using HX-dG internal standard using [32P]labeling based autoradiography relative to untreated control; summary of the method: as §1
Phaseolus vulgaris [4] = experiment: Genotoxicity in Phaseolus vulgaris (bush beans) exposed to compound through spray 4 times over 2 weeks assessed as relative adduct level A2 measured per 10^9 nucleotides using HX-dG internal standard using [32P]labeling based autoradiography relative to untreated control; summary of the method: as §1
Phaseolus vulgaris [5] = experiment: GenoToxicity in Phaseolus vulgaris (bush beans) exposed to compound through spray 4 times over 2 weeks assessed as relative adduct level A5 measured per 10^9 nucleotides using [32P]labeling based autoradiography relative to untreated control; summary of the method: as §1
Phaseolus vulgaris [6] = experiment: Genotoxicity in Phaseolus vulgaris (bush beans) exposed to compound through spray 4 times over 2 weeks assessed as relative adduct level A2 measured per 10^9 nucleotides using [32P]labeling based autoradiography relative to untreated control; summary of the method: as §1
Cucumis sativus [7] = experiment: Genotoxicity in Cucumis sativus (cucumber) exposed to compound through spray 4 times over 2 weeks assessed as relative adduct level A3 measured per 10^9 nucleotides using [32P]labeling based autoradiography relative to untreated control; summary of the method: as §1
Vitis vinifera [8] = experiment: Genotoxicity in Vitis vinifera exposed to compound through spray 4 times over 2 weeks assessed as relative adduct level A3 measured per 10^9 nucleotides using HX-dG internal standard using [32P]labeling based autoradiography relative to untreated control; summary of the method: as §1
Glycine max [9] = experiment: Genotoxicity in Glycine max (soybean) exposed to compound through spray 4 times over 2 weeks assessed as relative adduct level A1 measured per 10^9 nucleotides using HX-dG internal standard using [32P]labeling based autoradiography relative to untreated control; summary of the method: as §1
Cucumis sativus [10] = experiment: Genotoxicity in Cucumis sativus (cucumber) exposed to compound through spray 4 times over 2 weeks assessed as relative adduct level A2 measured per 10^9 nucleotides using HX-dG internal standard using [32P]labeling based autoradiography relative to untreated control; summary of the method: as §1
Glycine max [11] = experiment: Genotoxicity in Glycine max (soybean) exposed to compound through spray 4 times over 2 weeks assessed as relative adduct level A5 measured per 10^9 nucleotides using [32P]labeling based autoradiography relative to untreated control; summary of the method: as §1
Glycine max [12] = experiment: Genotoxicity in Glycine max (soybean) exposed to compound through spray 4 times over 2 weeks assessed as relative adduct level A5 measured per 10^9 nucleotides using HX-dG internal standard using [32P]labeling based autoradiography relative to untreated control; summary of the method: as §1
Cucumis sativus [13] = experiment: Genotoxicity in Cucumis sativus (cucumber) exposed to compound through spray 4 times over 2 weeks assessed as relative adduct level A2 measured per 10^9 nucleotides using [32P]labeling based autoradiography relative to untreated control; summary of the method: as §1
Phaseolus vulgaris [14] = experiment: Genotoxicity in Phaseolus vulgaris (bush beans) exposed to compound through spray 4 times over 2 weeks assessed as relative adduct level A4 measured per 10^9 nucleotides using [32P]labeling based autoradiography relative to untreated control; summary of the method: as §1
Glycine max [15] = experiment: Genotoxicity in Glycine max (soybean) exposed to compound through spray 4 times over 2 weeks assessed as HNE-dG adducts using [32P]labeling based autoradiography (reference value: 34 cpm); summary of the method: as §1
Glycine max [16] = experiment: Genotoxicity in Glycine max (soybean) exposed to compound through spray 4 times over 2 weeks assessed as relative adduct level A4 measured per 10^9 nucleotides using HX-dG internal standard using [32P]labeling based autoradiography relative to untreated control; summary of the method: as §1
Cucurbita pepo [17] = experiment: Genotoxicity in Cucurbita pepo (pumpkin) exposed to compound through spray 4 times over 2 weeks assessed as relative adduct level A5 measured per 10^9 nucleotides using HX-dG internal standard using [32P]labeling based autoradiography relative to untreated control; summary of the method: as §1
Cucurbita pepo [18] = experiment: Genotoxicity inCucurbita pepo (pumpkin) exposed to compound through spray 4 times over 2 weeks assessed as relative adduct level A4 measured per 10^9 nucleotides using HX-dG internal standard using [32P]labeling based autoradiography relative to untreated control
Summary of the method: (§2)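 Plants grown 2-6 weeks, groups of 2-4 sprayed four times over 2 weeks with label-rate formulations; water-sprayed controls. Leaf DNA kit-extracted. 10 µg DNA digested with micrococcal nuclease/spleen phosphodiesterase 4 h at 37 °C. NP1-enriched, then labeled with [γ-32P]ATP/T4 kinase 45 min at 37 °C. 2D PEI-cellulose TLC, imager readout. Samples spiked with 50 fmol HX-dG standard.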

Vitis vinifera [19] = experiment: Genotoxicity in Vitis vinifera exposed to compound through spray 4 times over 2 weeks assessed as relative adduct level A1 measured per 10^9 nucleotides using HX-dG internal standard using [32P]labeling based autoradiography relative to untreated control; summary of the method: as §1
Phaseolus vulgaris [20] = experiment: Genotoxicity in Phaseolus vulgaris (bush beans) exposed to compound through spray 4 times over 2 weeks assessed as relative adduct level A1 measured per 10^9 nucleotides using [32P]labeling based autoradiography relative to untreated control; summary of the method: as §1
Cucurbita pepo [21] = experiment: Genotoxicity in Cucurbita pepo (pumpkin) exposed to compound through spray 4 times over 2 weeks assessed as relative adduct level A3 measured per 10^9 nucleotides using [32P]labeling based autoradiography relative to untreated control; summary of the method: as §1
Vitis vinifera [22] = experiment: Genotoxicity in Vitis vinifera exposed to compound through spray 4 times over 2 weeks assessed as relative adduct level A3 measured per 10^9 nucleotides using [32P]labeling based autoradiography relative to untreated control; summary of the method: as §2
Glycine max [23] = experiment: Genotoxicity in Glycine max (soybean) exposed to compound through spray 4 times over 2 weeks assessed as relative adduct level A3 measured per 10^9 nucleotides using HX-dG internal standard using [32P]labeling based autoradiography relative to untreated control; summary of the method: as §1
Cucumis sativus [24] = experiment: Genotoxicity in Cucumis sativus (cucumber) exposed to compound through spray 4 times over 2 weeks assessed as relative adduct level A1 measured per 10^9 nucleotides using HX-dG internal standard using [32P]labeling based autoradiography relative to untreated control; summary of the method: as §1
Cucumis sativus [25] = experiment: Genotoxicity in Cucumis sativus (cucumber) exposed to compound through spray 4 times over 2 weeks assessed as relative adduct level A1 measured per 10^9 nucleotides using [32P]labeling based autoradiography relative to untreated control; summary of the method: as §1

## N#Cc1c(Cl)c(Cl)c(Cl)c(C#N)c1Cl [CHLOROTHALONIL]
Vitis vinifera [1]
  Activity: 4015 cpm
Cucurbita pepo [2]
  Activity: 26
Cucurbita pepo [3]
  Activity: 71701 cpm
Phaseolus vulgaris [4]
  Activity: 5697 cpm
Phaseolus vulgaris [5]
  Activity: 127
Phaseolus vulgaris [6]
  Activity: 164
Cucumis sativus [7]
  Activity: 229
Vitis vinifera [8]
  Activity: 9447 cpm
Glycine max [9]
  Activity: 40547 cpm
Cucumis sativus [10]
  Activity: 12506 cpm
Glycine max [11]
  Activity: 91
Glycine max [12]
  Activity: 4613 cpm
Cucumis sativus [13]
  Activity: 268
Phaseolus vulgaris [14]
  Activity: 81
Glycine max [15]
  Activity: 8163 cpm
Glycine max [16]
  Activity: 6823 cpm
Cucurbita pepo [17]
  Activity: 3195 cpm
Cucurbita pepo [18]
  Activity: 679 cpm
Vitis vinifera [19]
  Activity: 2201 cpm
Phaseolus vulgaris [20]
  Activity: 169
Cucurbita pepo [21]
  Activity: 60
Vitis vinifera [22]
  Activity: 155
Glycine max [23]
  Activity: 6932 cpm
Cucumis sativus [24]
  Activity: 5420 cpm
Cucumis sativus [25]
  Activity: 116
